Consider 48 sequences from the EternaBench riboswitch data.

For the data set, the system named is MS2 coat protein. The experiment in a line: apparent Kd, MS2 coat protein; higher = weaker binding; RNA-MaP array; FMN 200 µM where present. The procedure, abridged:
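Green signal was scaled to red-channel RNA signal and control-cluster median Fmax, and the apparent Kd was taken as the median of filtered per-cluster binding-curve fits. The binding series used SNAP-549-labelled MS2 coat protein from 0.7 or 1.5 nM, doubling to 3 µM, on designs transcribed by stalled E. coli RNA polymerase on Illumina sequencing-chip clusters. Each series ran without and then with constant ligand in 100 mM Tris-HCl pH 7.5, 80 mM KCl, 4 mM MgCl2, BSA, DTT, yeast tRNA and Tween-20.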

Setting [1] is: designed as: OFF switch for flavin mononucleotide, no ligand.
[2] abbreviates: ligand present: flavin mononucleotide, designed as: OFF switch for flavin mononucleotide.
The mark [3] stands for this setting: designed as: ON switch for flavin mononucleotide, no ligand.
Setting [4] is: ligand present: flavin mononucleotide, designed as: ON switch for flavin mononucleotide.

Regarding “GGUACUCAAAGAGUACCAAUACGAACAUGAGGAUCACCCAUGUAGGAUAUGCUAUCGAAACGAUAGCAGAAGGACAUGUGCCUU”, the apparent Kd (in general, the concentration giving half-maximal binding under the conditions of the assay) runs as follows: under setting [1], 26.4 nM; under setting [2], 218 nM. Regarding “CUUUUGUGAGGAUAUCAGUAGUAAAUUAAUAAAAUUACUACUGAGAAGGCACAUGAGGAUCACCCAUGUUCCUC”, the “apparent Kd” value is, setting by setting: under setting [1], 42.6 nM; under setting [2], 285 nM.

Consider “UUUUACGUAGGAUAUACAUUUUUUUUAUUAUUUUCAUUAUUACAUGAGGAUCACCCAUGUAGAAGGACGAUUUU”, for which the “apparent Kd” value by setting is: under setting [1], 22.8 nM; under setting [2], 22 nM. Turning to “AUACUCAUGUAAGGAUAUGCAGCCGUUUCGGCUGCAGAAGGUACUAUAAUACAUGAGGAUCACCCAUGUCUCUCGCAUUGCGAG”, the “apparent Kd” value by setting is: under setting [3], 131 nM; under setting [4], 178 nM.

For the sequence “GGGUGGCGUAGAGGAUAUGUGGUACAUGAGGAUCACCCAUGUGCAUAUGAUGUUCGUGUGUCUUCAUAGAAGGCUACGUCGCUA”, the “apparent Kd” value is, setting by setting: under setting [3], 97 nM; under setting [4], 63 nM. Turning to “GGAGCUCCUGACAUGAGGAUCACCCAUGUUCACUUAUUAAAUCAGGAUAUCCUCUCGAAACGAGAGGAGAAGGGAUAUGCUCCU”, the “apparent Kd” value under setting [3] was 7.58 nM and the “apparent Kd” value under setting [4] worked out at 7.04 nM. Regarding “CUGCUGAAGCUUUGCUUUAGUCGUACAUGAGGAUCACCCAUGUAGGAUAUGGUAGGCUUUGCUUACUAGAAGGAUAGAGUGGUC”, the “apparent Kd” value runs as follows: under setting [1], 52.6 nM; under setting [2], 27.6 nM. For “CGGGAGUCAGGAUAUACGAACAUGUCGCCAGAUGUCAAGGUACAUGAGGAUCACCCAUGUAGAAGGGAGGAGAU”, in that order: 80.6 nM and 72.7 nM. Turning to “UUUAUAAAGGUAGGAUAUUGUAUUAUAAUUAAAUAAGAAGGAUCACACAUGAGGAUCACCCAUGUAUGAGGAUCACCCAUGUAU”, the “apparent Kd” value runs as follows: under setting [1], 15.7 nM; under setting [2], 14.4 nM.

In the case of “UCAUAUUUACAAGGAUAUCAAUUAUUUAUACAUCCUACAUGAGGAUCACCCAUGUUUUUAUAUUUUGAGAAGGUGUAAUGUCGG”, the “apparent Kd” value is 44.4 nM under setting [3] and 40.4 nM under setting [4]. “AAUAACAGAGGAUAUACUAUUUUAUGUGUUUGUUAUUUUGAACAUGAGGAUCACCCAUGUAGAAGGCUGAUUGA”: the “apparent Kd” value reads like this: under setting [1], 47 nM; under setting [2], 44 nM.

As to “GAGGCUGGUCAGAAGGCGCUGCAGGCUGCGUAGCGAGGAUAUGACAUGAGGAUCACCCAUGUGGUAGCUGAUCCUCGGCGUUUA”, the “apparent Kd” value runs as follows: under setting [1], 361 nM; under setting [2], 33.3 nM. With “UCGUACUUUCGAGGAUAUCGGUGAUAUAUAUUACGAGAAGGCGAUUGUUUGUUUUACGUCUUAGACAUGAGGAUCACCCAUGUA”, the “apparent Kd” value runs as follows: under setting [3], 40.4 nM; under setting [4], 30.5 nM. In the case of “AUAAAUGAGGAGGAUAUCGAAUCGGAAACGAUUCGAGAAGGCCUAACAUGAGGAUCACCCAUGUUCCUUAAAUA”, the “apparent Kd” value under setting [1] came out at 28.8 nM and the “apparent Kd” value under setting [2] is 42.2 nM.

Turning to “AACAGUACAGGAUAUACAUGAGGAUCACCCAUGUGACAAUUAAGUGGCGUACCACAAAGUAGAAGGGUACUGGA”, the “apparent Kd” value under setting [1] stood at 28.2 nM and the “apparent Kd” value under setting [2] worked out at 150 nM.

For the sequence “UUACAUACAAAGUUACAUGAGGAUCACCCAUGUUUAUUGGGAAGAAGGGUAACAGUAUUACAUAUAUAGGAUAUUUCACAAAUG”, the “apparent Kd” value runs as follows: under setting [3], 409 nM; under setting [4], 251 nM. With “AAGCAAGCAGGGAUGCUUCGUAGGGAGGAUAUCUGACUGGGCGGACAUGAGGAUCACCCAUGUACAGAGAAGGCCCAAAACAAC”, the “apparent Kd” value was determined as 376 nM under setting [1] and 61.6 nM under setting [2]. Take “GGGUGCAUCGGAGGAUAUCAUGUAAAUACAUGAGGAUCACCCAUGUCGAUGGAGACAUCGGAGAUUGAGAAGGCCGAUGUACCG”: the “apparent Kd” value under setting [3] is 172 nM and the “apparent Kd” value under setting [4] came out at 8.99 nM. “AAAAGGCUAGGAUAUACAUGAGGAUCACCCAUGUGUACUGGACAUGCGGUAUGCGGAUGUAGAAGGAGUAUAAA”: the “apparent Kd” value stood at 23.4 nM under setting [1] and 62.4 nM under setting [2].

“AGUUAAUAUCGAGGAUAUCUCAUGGAGACAUGAGGAUCACCCAUGUGAAUGGGAGAAGGCGAUAUUAACAGCAUGUUACAUGCA”: the “apparent Kd” value came to 284 nM under setting [3] and 21.2 nM under setting [4]. On to “CAGCUGAAUGUGAGGAUAUCUAGAGCUUCGGCUCUAGAGAAGGCACAUGAGGAUCACCCAUGUCUCAACAGCUG”, for which the “apparent Kd” value is, setting by setting: under setting [1], 39.2 nM; under setting [2], 296 nM. Taken in the same sequence, the figures for “AGCUGGUGACAGCAAGAAAUUUCACAUGAGGAUCACCCAUGUAGAAGGCUGUACGGUUACCGUACAGAGGAUAUACAUAGAAAG” were 22.4 nM and 30.5 nM. For “UAGAAGUCAGGAUAUGCUGCUCGUCACUUGCGUGAUGAGUAGCAGAAGGGACAUGAGGAUCACCCAUGUAAAGA”, in that order: 57.4 nM and 79.9 nM. For “CAAUUUAUAACAGGAUAUAUAAUACAAUGAUUAAUAGAAGGGUUUAAUACAUGAGGAUCACCCAUGUCAUGUGUCAUAAUUACC”, in that order: 40.1 nM and 32 nM. Consider “AAAUAGUUAGGAUAUACAUGAGGAUCACCCAUGUGGACUUAUGGCGAUUAAUUUAGUGGUAGAAGGGACUAAAA”, for which the “apparent Kd” value is, setting by setting: under setting [1], 37.2 nM; under setting [2], 47.6 nM.

On to “CGGCGCUGUCGAGAGGAUAUGCGGUGAUGGACAUGAGGAUCACCCAUGUUAGCGAUAGCAUCACGGUAGAAGGCUCUACGGCUUG”, for which the “apparent Kd” value amounted to 46.3 nM under setting [3] and 15.5 nM under setting [4]. With “GGAUGUCUGGAGGAUAUACAGACUAUUAGAUCAGUAGAAGGUCAGACAUGAGGAUCACCCAUGUUAGUGUAUCC”, the “apparent Kd” value worked out at 52 nM under setting [1] and 473 nM under setting [2].

Take “UUUUAACAUGAGGAUCACCCAUGUGAGGAUAUCGAAAUUUAUAUUAAUAUUAUUUAAUCGAGAAGGCACAUUUU”: the “apparent Kd” value by setting is: under setting [1], 110 nM; under setting [2], 118 nM.

Regarding “GAGCGGGAAACAUGAGGAUCACCCAUGUAGUAAAUCCUCACGUAGGAUAUGCACACGAGAAGUGUGCAGAAGGGCGACCCGGUC”, the “apparent Kd” value reads like this: under setting [1], 79.6 nM; under setting [2], 183 nM. Consider “GCACGAGACUAAGGAUAUGGAGUGUCUACAUUAAACAUGAGGAUCACCCAUGUAGGGAGUAUGAUUCAGAAGGUAGAGACGUGC”, for which the “apparent Kd” value reads like this: under setting [3], 331 nM; under setting [4], 48.3 nM. With “UUUGCAACAUGAGGAUCACCCAUGUAGGAUAUCGCUAUUGUAAUCAUGAAACAUGAUUACAAUAGCGAGAAGGACAUAUGCGGG”, the “apparent Kd” value amounted to 44.4 nM under setting [1] and 35 nM under setting [2]. As for “AAGAAGUGAGGAUAUACAUGAGGAUCACCCAUGUUAAGAAGAAUUUUAGAGAAAGAAGGUAGAAGGCACAAGAA”, the “apparent Kd” value under setting [1] was 49.5 nM and the “apparent Kd” value under setting [2] was found to be 47.1 nM. On to “GUGGUGCAUAUACGUGGAUGUACAUGAGGAUCACCCAUGUGAGAGGAUAUGCGGAUACUAGCUCAGCAGAAGGCUUACAAAUGA”, for which the “apparent Kd” value reads like this: under setting [1], 15.2 nM; under setting [2], 45.8 nM. On to “GCUGUCGCGUGAGGAUAUGGUCAGCUUUGCUGACCAGAAGGCAUGUCAAUAGACAUGAGGAUCACCCAUGUGGUUAGGGCGGCU”, for which the “apparent Kd” value stood at 1070 nM under setting [3] and 136 nM under setting [4]. On to “AAAAAACAUGAGGAUCACCCAUGUGAGGAUAUGCUAAAAAAAAAAAAAAAAAAAAAAUGCAGAAGGUACAAAAA”, for which the “apparent Kd” value by setting is: under setting [1], 75.9 nM; under setting [2], 72.8 nM. For “GCCAGUUAUGUAGGAUAUGCGAAGCGAGCCUGAGCAGAAGGACAUGAGGAUCACCCAUGUGUUGCGGUUUGAGUACUGAUCGCU”, in that order: 24.4 nM and 89.4 nM.

As for “ACUUGUAAGUAGAAGGUAGUCAUUAUAUUAAUCAUGUAAACAUGAGGAUCACCCAUGUAGAGUACUAAGGAUAUACAUCGAUAG”, the “apparent Kd” value under setting [2] amounted to 9.91 nM. In the case of “GCCAUCGCAUGAGGAUAUGGCACCGUUUCGGUGCCAGAAGGCAUGUCAAAUGACAUGAGGAUCACCCAUGUAGUUAAGAUGGCC”, the “apparent Kd” value was 157 nM under setting [3] and 13 nM under setting [4]. For the sequence “CCGGAAAUGAAGGAUAUAGGUGUCGAUAGACUCCUAGAAGGUCAUACAUGAGGAUCACCCAUGUGUCCUACCGG”, the “apparent Kd” value reads like this: under setting [1], 15.7 nM; under setting [2], 32.6 nM. Consider “GUGGUGUAGAUACAGGAUAUGUUGCUCGUAACAUGAGGAUCACCCAUGUAUCUAUGAGAUAAAAUGCAGAAGGGUGCACACCACU”, for which the “apparent Kd” value was determined as 357 nM under setting [3] and 19.1 nM under setting [4].

“AAACAGGGAGGAUAUACAUAGAUCCUCUAACCUAAUAGGUCACAUGAGGAUCACCCAUGUAGAAGGCCCUUAGG”: the “apparent Kd” value under setting [1] amounted to 12.4 nM and the “apparent Kd” value under setting [2] stood at 12.2 nM.

Consider “AAUAUGUUGCAGAAGGUUAUAUUUAUUUAGUACCUCAUGACAUGAGGAUCACCCAUGUUAAUGUUGAAGGAUAUGCAAUAUAUU”, for which the “apparent Kd” value was 14.1 nM under setting [1] and 13.6 nM under setting [2].

As to “AUCAGCUCGUCAGGAUAUACGUCACUGCGUCAGCAGUGUGGUAAGAUCACAUGAGGAUCACCCAUGUAGAAGGAACGAGCUGAU”, the “apparent Kd” value reads like this: under setting [1], 8.41 nM; under setting [2], 14.7 nM. For the sequence “GUCAGCUCGUGAGGAUAUACAACACUGCUUCGGCAGUGUAUUUAGAUCACAUGAGGAUCACCCAUGUAGAAGGCACGAGCUGAU”, the “apparent Kd” value is 15.6 nM under setting [1] and 363 nM under setting [2]. “GCGGUACAUGAGGAUCACCCAUGUCAGGAUAUCCGCUGUUUGUUGAUUAGCAGGCGGUGGAGAAGGGACUUCGC”: the “apparent Kd” value under setting [1] is 36.6 nM and the “apparent Kd” value under setting [2] amounted to 36 nM.

On to “UCAGUCAUGUAAGGAUAUGCAGCCGUUUCGGCUGCAGAAGGUACUAUAAUUACAUGAGGAUCACCCAUGUUAUAAAAUUUAUAU”, for which the “apparent Kd” value by setting is: under setting [3], 52.5 nM; under setting [4], 19.9 nM.

“GCAGCUCCUGACAUGAGGAUCACCCAUGUUCAAUUGUUGAGUCAGGAUAUAGUCUAGAAACUAGACUAGAAGGGAUAUGCUGCU”: the “apparent Kd” value by setting is: under setting [3], 12.3 nM; under setting [4], 10.8 nM.

“AUUUCGUUAGCAGGAUAUGGACAGGCCUGUCCGUAUUGAGACAGUAACAUGAGGAUCACCCAUGUCCAGAAGGGCUCGAAGUAU”: the “apparent Kd” value by setting is: under setting [1], 30.2 nM; under setting [2], 43.9 nM.
